Experiments:
[1] = Neuroprotective activity in oligomeric amyloid beta peptide-induced human MC65 cells assessed as cell viability by MTT assay; type: functional, cell-based
In short: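 Protection against Aβ oligomer-induced toxicity in MC65 cells, reported as EC50 (median effective concentration).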

[2] = Cytotoxicity against human MC65 cells by MTT assay; type: cell-based; settings: read-out: TC50 (the source's name)
In short: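 MC65 cells kept with tetracycline in the medium to suppress C99 production, so the cells survive and compound toxicity alone is measured. Reported as TC50 (median toxic concentration).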

[3] = Drug uptake in CD1 mouse plasma at 5 mg/kg, po daily for 75 days; type: ADME, organism-based; design: dose 5 mg/kg, route oral
In short: (§1)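 CD1 mice received 5 mg/Kg by oral gavage once daily for 75 days (four treated, two untreated). Compound in tissues and plasma was quantified by a previously reported procedure and expressed in µM as mean ± standard deviation (n = 4).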

[4] = tested on: Mus musculus; test: Toxicity in CD1 mouse assessed as effect on aspartate aminotransferase activity at 5 mg/kg, po daily for 75 days; type: organism-based; design: dose 5 mg/kg, route oral; settings: in vivo, 1800 h
In short: (§2)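 After 75 days of daily oral gavage at 5 mg/kg, mice were sacrificed and blood was drawn from the heart into a heparinized syringe. Plasma was separated at once by centrifugation at 10,000 x g for 5 min. ALT and AST activities were measured with a commercial kit and compared between control and treated mice.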

[5] = tested on: Lung; test: Drug uptake in CD1 mouse lung at 5 mg/kg, po daily for 75 days; type: ADME, organism-based; design: dose 5 mg/kg, route oral; settings: in vivo, 1800 h; in short: as §1
[6] = tested on: Mus musculus; test: Toxicity in CD1 mouse assessed as effect on alanine transaminase activity at 5 mg/kg, po daily for 75 days; type: organism-based; design: dose 5 mg/kg, route oral; settings: in vivo, 1800 h; in short: as §2
[7] = Drug uptake in CD1 mouse brain at 5 mg/kg, po daily for 75 days; type: ADME, organism-based; design: dose 5 mg/kg, route oral; settings: read-out: Drug uptake; in short: as §1
[8] = Drug uptake in CD1 mouse liver at 5 mg/kg, po daily for 75 days; type: ADME, organism-based; design: dose 5 mg/kg, route oral; settings: read-out: Drug uptake; in short: as §1
[9] = Drug uptake in CD1 mouse pancreas at 5 mg/kg, po daily for 75 days; type: ADME, organism-based; design: dose 5 mg/kg, route oral; settings: read-out: Drug uptake; in short: as §1
[10] = tested on: Mus musculus; test: Toxicity in CD1 mouse assessed as effect on locomotion at 5 mg/kg, po daily for 75 days by Versamax chamber test; type: organism-based; design: dose 5 mg/kg, route oral; settings: in vivo, 1800 h
In short: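 After 75 days of daily 5 mg/Kg oral gavage, control and treated mice were acclimatized for 15 min in a Versamax chamber, then their movements were monitored. Measures were clockwise and counter-clockwise activity, total distance, rest time, and vertical and horizontal activity, compared against control.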

[11] = Drug uptake in CD1 mouse kidney at 5 mg/kg, po daily for 75 days; type: ADME, organism-based; design: dose 5 mg/kg, route oral; settings: read-out: Drug uptake; in short: as §1

Compound	EC50 [1] [µM]	CC50 [2] [µM]	further results
COc1cc(NCCC(N)=O)c2nccc(C)c2c1Oc1cccc(C(F)(F)F)c1	0.5	> 50	
COc1cc(NCc2ccc(O)cc2)c2nccc(C)c2c1Oc1cccc(C(F)(F)F)c1	0.12	1.38	concentration at 1800 h [3]: 4.5 µM; Activity [4]: Non-toxic; Drug uptake [5]: NotTraceable; Activity [6]: Non-toxic; concentration at 1800 h [7]: 24.4 µM; concentration at 1800 h [8]: 7.1 µM; concentration at 1800 h [9]: 26.5 µM; Activity [10]: Non-toxic; concentration at 1800 h [11]: 16.1 µM
Cc1ccnc2c(NCc3ccc(O)cc3)cc(O)c(Oc3cccc(C(F)(F)F)c3)c12		3.31	
COc1cc(NCCCN)c2nccc(C)c2c1Oc1cccc(C(F)(F)F)c1	0.15	2.1	
COc1cc(NCc2ccc(O)cc2)c2nccc(C)c2c1	2.62	20.5	
COc1cc(NCc2cccc3cccnc23)c2nccc(C)c2c1Oc1cccc(C(F)(F)F)c1	0.19	> 50	
COc1cc(NCc2ccc(O)cc2)c2nccc(C)c2c1Oc1ccccc1	0.53	4.01	
COc1cc(NC(=O)c2ccco2)c2nccc(C)c2c1Oc1cccc(C(F)(F)F)c1	3.47	> 50	
COc1cc(CNc2cc(OC)c(Oc3cccc(C(F)(F)F)c3)c3c(C)ccnc23)cc(OC)c1O	0.48	2.91	
COc1cc(NCCCN)c2nccc(C)c2c1	17.6	> 50	
COc1cc(NCc2ccc(O)cc2)c2nccc(C)c2c1Oc1cccc(F)c1	0.7	2.6	
COc1cc(NCCCN)c2nccc(C)c2c1Oc1cccc(F)c1	0.6	7.28	
COc1cc(NCc2nccs2)c2nccc(C)c2c1Oc1cccc(C(F)(F)F)c1	2.39	20.3	
COc1cc(NCc2ccc(-c3ccccc3)s2)c2nccc(C)c2c1Oc1cccc(C(F)(F)F)c1	0.39	14.5	
COc1cc(NCCCN)c2nccc(C)c2c1Oc1ccccc1	0.42	8.16	
COc1cc(NCc2cc3ccccc3o2)c2nccc(C)c2c1Oc1cccc(C(F)(F)F)c1	0.46	> 50	

— ChEMBL document CHEMBL3352531, “Syntheses, neural protective activities, and inhibition of glycogen synthase kinase-3β of substituted quinolines” (Bioorg Med Chem Lett, 2014)
